Data taken from ChEMBL document CHEMBL1125748, “Non-steroidal antiandrogens. Design of novel compounds based on an infrared study of the dominant conformation and hydrogen-bonding properties of a series of anilide antiandrogens” (J Med Chem, 1991).

What was measured:
[1] = Partition coefficient (logP); format: physicochemical; conditions: octanol/water
[2] = target: T1, Androgen receptor (Rattus norvegicus) (UniProt P15207); experiment: In vitro relative binding affinity for rat androgen receptor
T1 sequence (whole entry): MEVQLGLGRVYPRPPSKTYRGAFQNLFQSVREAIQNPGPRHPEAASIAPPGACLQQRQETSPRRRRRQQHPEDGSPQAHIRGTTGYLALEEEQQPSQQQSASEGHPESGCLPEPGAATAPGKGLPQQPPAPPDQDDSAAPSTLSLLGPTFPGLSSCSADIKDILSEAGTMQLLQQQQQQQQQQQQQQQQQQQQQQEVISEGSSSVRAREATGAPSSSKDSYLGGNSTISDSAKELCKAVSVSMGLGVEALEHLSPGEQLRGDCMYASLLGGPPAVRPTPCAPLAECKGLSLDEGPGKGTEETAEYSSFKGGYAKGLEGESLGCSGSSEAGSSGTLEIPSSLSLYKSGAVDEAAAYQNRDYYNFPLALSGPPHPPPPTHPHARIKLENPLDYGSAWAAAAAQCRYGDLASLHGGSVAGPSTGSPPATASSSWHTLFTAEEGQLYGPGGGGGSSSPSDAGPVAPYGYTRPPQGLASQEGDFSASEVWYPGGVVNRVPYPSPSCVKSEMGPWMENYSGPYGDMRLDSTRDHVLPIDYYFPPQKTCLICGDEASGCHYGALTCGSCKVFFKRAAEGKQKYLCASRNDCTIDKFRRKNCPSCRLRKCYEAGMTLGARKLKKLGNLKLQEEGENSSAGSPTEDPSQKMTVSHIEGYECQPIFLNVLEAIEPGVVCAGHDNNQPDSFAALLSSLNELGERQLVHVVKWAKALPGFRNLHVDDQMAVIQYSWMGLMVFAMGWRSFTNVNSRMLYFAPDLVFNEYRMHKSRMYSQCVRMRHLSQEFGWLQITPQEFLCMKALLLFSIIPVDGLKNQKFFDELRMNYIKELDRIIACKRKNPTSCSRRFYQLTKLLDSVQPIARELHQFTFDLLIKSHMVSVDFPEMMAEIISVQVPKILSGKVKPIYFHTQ

[3] = target: T1, Androgen receptor (Rattus norvegicus); experiment: Inhibition of anti-androgenic activity in vivo on groups of five rats treated with seven daily subcutaneous doses of testosterone propionate at 200 ug/kg
[4] = target: T1, Androgen receptor (Rattus norvegicus); experiment: In vitro relative binding affinity for rat Androgen receptor
[5] = target: T1, Androgen receptor (Rattus norvegicus); experiment: Anti-androgenic activity in vivo on groups of five rats treated with seven daily oral doses of testosterone propionate at 200 ug/kg; format: functional, organism-based; conditions: in the assay text read “seven daily subcutaneous doses” for “seven daily oral doses”
Procedure, shortened: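 Male rats, five per group, castrated at 24 days of age, then given testosterone propionate 200 µg/kg subcutaneously daily for seven days. Antiandrogen was given orally, daily, over the same seven days. Rats were killed 24 h after the last dose and seminal vesicles weighed. Percent inhibition of testosterone-stimulated weight was taken against a running castrate control, and ED50 was read from the dose-response curve.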

SMILES | logP [1] | relative binding affinity (RBA) [2] | other results
CC(C)(O)C(=O)Nc1ccc([N+](=O)[O-])c(C(F)(F)F)c1 [HYDROXYFLUTAMIDE] | 2.7 | 2.1 | –
CC(C)(O)C(=O)Nc1ccc(Cl)cc1 | 2 | – | –
CC(O)(C(=O)Nc1ccc([N+](=O)[O-])c(C(F)(F)F)c1)C(F)F (configuration not stated) | 3.76 | – | –
Cc1c(C(C)(O)C(F)(F)F)[nH]c2ccccc12 (configuration not stated) | – | 6.7 | inhibition [3]: 33%
CC(=O)C(O)(/C=C/c1ccc(Cl)c(Cl)c1)C(F)(F)F (configuration not stated) | – | 0.4 | –
CC(O)(CF)C(=O)Nc1ccc([N+](=O)[O-])c(C(F)(F)F)c1 (configuration not stated) | 3.5 | – | relative binding affinity (RBA) [4]: 5.9
CC(C(=O)Nc1ccc([N+](=O)[O-])c(C(F)(F)F)c1)C(F)(F)F (configuration not stated) | 3.71 | – | –
CC(C)C(=O)Nc1ccc([N+](=O)[O-])c(C(F)(F)F)c1 [FLUTAMIDE] | 3.35 | – | –
N#CCC(O)(/C=C/c1ccc(Cl)c(Cl)c1)C(F)(F)F (configuration not stated) | – | 3.6 | ED50 [5]: 2.5 mg/kg
OC(/C=C/c1ccc(Cl)c(Cl)c1)(C(F)(F)F)C(F)(F)F | – | < 0.2 | –
CN(C(=O)C(C)(C)O)c1ccc([N+](=O)[O-])c(C(F)(F)F)c1 | 3.06 | – | –
OC(/C=C/c1ccc(Cl)c(Cl)c1)(CCl)C(F)(F)F (configuration not stated) | – | 1.8 | ED50 [5]: 2 mg/kg
CC(C)(O)C(=O)Nc1ccc([N+](=O)[O-])cc1 | 1.61 | – | –
CC(O)(/C=C/c1ccc(Cl)c(Cl)c1)C(F)(F)F (configuration not stated) | – | – | relative binding affinity (RBA) [4]: < 0.2
CC(O)(C(=O)Nc1ccc([N+](=O)[O-])c(C(F)(F)F)c1)C(F)(F)F (configuration not stated) | 3.21 | – | –
NC(=O)CC(O)(/C=C/c1ccc(Cl)c(Cl)c1)C(F)(F)F (configuration not stated) | – | 0.5 | ED50 [5]: 2.5 mg/kg
